# Sampled rows, rich in hits. Any-hit rate of the full collection: about 2.2%.
# Tn6 DDE FP = inhibitors of Tn6 peptide binding to fibrin DD(E), primary screen, biochemical, fluorescence polarization, human fibrin, Tn6 probe; Fibrinogen beta chain (Homo sapiens), P02675; Fibrin DD(E) TRITC-Tn6 fluorescence polarization displacement; inhibition, % at 8.3 µM; 370,000 compounds, 0.21% hits;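 active = inhibition above a per-campaign cutoff: mean of compounds within control limits plus 3 SD, cut at about 15% in these data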;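 note: 0% = median of all compound wells on the plate and 100% = blocking peptide control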
# SKN-1 inh = suppressors of acrylamide-induced Pgst-4::GFP reporter in worms, primary screen, SKN-1 inhibitor project, whole organism, uHTS, GFP/RFP fluorescence ratio, strain VP596; C. elegans VP596 Pgst-4::GFP/RFP ratio, 24 h; inhibition, % at 21.8 µM; 360,000 compounds, 0.49% hits; AID 624304, 2012;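 active = interference check ratio from 0.5 to 1.5 plus GFP to RFP signal ratio inhibition reaching or exceeding a fixed threshold, cut at about 30% in these data, passing the limit was not always enough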
# MT1-MMP act inh = blockers of MT1-MMP proenzyme processing, primary screen, HT1080 RFP-PRO-GFP cells, GFP/RFP fluorescence; Matrix metalloproteinase-14 (Homo sapiens), P50281; GFP/RFP ratio fluorescence, overnight; percent of plate control window, DMSO zero; GFP/RFP ratio change, % at 20 µM; 360,000 compounds, 0.061% hits;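 active = GFP/RFP ratio change of at least 30% with cell ATP level not reduced by more than half and red fluorescence within 50% of control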
#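 Assay system: HT1080 cells carrying an RFP-PRO-GFP reporter | Dosing: Single dose of 20 µM compound, 1% DMSO final | Incubation: Cells overnight before dosing, compound overnight, 37 °C, 5% CO2 | Evaluation: GFP/RFP fluorescence ratio | Control set: DMSO and RFP-L50D-GFP cell wells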
# Tn7 DDE FP = inhibitors of Tn7 peptide binding to fibrin DD(E), primary screen, biochemical, fluorescence polarization, human fibrin, Tn7 probe | Fibrinogen beta chain (Homo sapiens), P02675 | FP displacement of FITC-Tn7 peptide from fibrin DD(E); 0% = median of compound wells per plate | inhibition, % at 8.3 µM | 370,000 compounds, 0.13% hits;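 active = inhibition above the mean of compounds falling within the control limits plus 3 SD of them, cut at about 14% in these data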;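 note: 0% = plate median of compound wells and 100% = 10 µM Aha-Tn7 peptide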
#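 System: human fibrin DD(E); quantity: Fibrin-DD(E) at 2 µM final; also added: fluorescent Tn7 probe at 0.1 µM; compound dosing: single nominal test concentration of 8.3 µM per compound; schedule: 10 min preincubation, 3 h with tracer, room temperature; detection: fluorescence polarization of the labelled Tn7 tracer; repeats: one replicate per compound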
# proKLK7 act = proKLK7 zymogen activators, primary screen, biochemical, fluorescence intensity | 370,000 compounds, 0.9% hits | AID 652039, 2013 | Kallikrein-7 (Homo sapiens), P49862 | purified proKLK7, EDANS-DABCYL substrate fluorescence; 100% is mature enzyme control, 0% vehicle | activation, % at 7 µM;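 active = activation above the mean of all tested compounds plus 3 SD, computed per campaign excluding outliers beyond control limits, cut at about 13% in these data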
# Target sequence (P49862 whole entry, looked up): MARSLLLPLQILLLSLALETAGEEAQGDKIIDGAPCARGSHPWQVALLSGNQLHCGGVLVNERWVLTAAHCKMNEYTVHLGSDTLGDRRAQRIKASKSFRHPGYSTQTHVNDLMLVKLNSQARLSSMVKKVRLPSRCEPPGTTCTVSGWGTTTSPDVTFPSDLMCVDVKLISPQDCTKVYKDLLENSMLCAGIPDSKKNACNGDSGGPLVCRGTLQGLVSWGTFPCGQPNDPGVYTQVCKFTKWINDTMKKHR
# Neddyl block = inhibitors of cullin neddylation, primary screen, biochemical, TR-FRET, uHTS, NAE and Ubc12; calls only at 25 µM; NEDD8-conjugating enzyme Ubc12 (Homo sapiens) + NEDD8-activating enzyme E1 regulatory …; AID 651699, 2012; 360,000 compounds, 0.58% hits; in the data active = inhibition above about 36%
# Neddyl conf = blockade of NEDD8 conjugation to cullin – biochemical, TR-FRET, single concentration, confirmation. shares compounds with Neddyl block. TR-FRET cullin neddylation biochemical assay. calls only at 25 µM. 1,800 compounds, 13% hits; in the data active = inhibition above about 40%;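 note: neddylation substrate is the cullin 1 ring ligase complex with SKP2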
# The depositor's hits bear a star; i = inactive; . = not tested or not shown; + = active, no number.
SMILES,Tn6 DDE FP,SKN-1 inh,MT1-MMP act inh,Tn7 DDE FP,proKLK7 act,Neddyl block,Neddyl conf
COc1cc(NC(=O)c2cccnc2)c(Cl)cc1NC(=O)c1ccccc1,3,5,-1,-5,0,+,i
N#CC1=C(N)Oc2cc(N)ccc2C1c1ccsc1 (stereo unspecified),8,-3,-1,7,0,i,.
Cc1cc(C)n2nc(C(=O)N3CCCC(N4CCN(c5ccccc5C)CC4)C3)cc2n1 (stereo unspecified),-1,-12,-1,-2,1,+,i
CCOc1ccc(-c2noc([C@@H]3O[C@H](CO)[C@@H](O)[C@H]3O)n2)cc1,-7,5,-3,-4,0,i,.
CCc1nc(N2CCOCC2)c(C#N)c2c1CCCC2,2,5,-9,-4,-1,i,.
O=C(NC1CCCCC1)c1cnn2c(C(F)(F)F)cc(-c3ccco3)nc12,3,6,-5,-3,-1,+,+
Cc1cccn2c(=O)c3cc(C(=O)N4CCCCC4C)sc3nc12 (stereo unspecified),-2,19,-1,4,-1,+,+
N=c1c(C(=O)NCCc2ccccc2)cc2c(=O)n3ccccc3nc2n1Cc1ccco1,-6,8,-4,-9,-9,.,.
COc1cc(/C=C/C(=O)NCCN2CCOCC2)cc(OC)c1OC,-5,2,3,12,1,+,i
COc1ccc2nc3c(nc2c1)CCCC3,-2,-1,-2,4,2,+,+
COC(=O)Nc1c(-c2ccccc2)nc2ccccn12,6,-1,-2,3,1,.,.
NC1=NC(=O)/C(=C/c2c(OS(=O)(=O)c3ccc(Cl)cc3)ccc3ccccc23)S1,6,1,-1,-5,0,+,i
CCOC(=O)C1CCCN(c2nc3ccccc3nc2NS(=O)(=O)c2ccc(C)cc2)C1 (stereo unspecified),0,1,0,3,1,+,+
Cc1ccc2[nH]c(=O)c(CN(CCCN3CCOCC3)Cc3nnnn3C3CCCC3)cc2c1,-2,9,-7,-2,2,i,.
CC(C)C(=O)NCCn1ccc2ccccc21,3,1,-3,2,0,i,.
CCOc1ccc(N/C=C/C(=O)c2ccc(OC)c(OC)c2)cc1,-1,0,1,1,-1,+,i
COc1ccc(CNC(=O)c2ccccc2SC)cc1,3,-11,2,0,0,i,.
COc1ccc(-c2c(C#N)c(N)nc3c2CCc2ccccc2-3)cc1OC,-6,.,.,-2,-28,.,.
CCCc1c(C)[nH]c2nc3ccccc3n2c1=O,-2,0,-1,1,-35,+,i
CCCCCCN1C=C/C(=C\C=C(C#N)C#N)c2ccccc21,0,35,27,4,0,i,.
CCCC(=O)N(C1CC(C)C(C#N)(C#N)C1(C#N)C#N)N(C)C (stereo unspecified),5,0,-1,5,-1,+,.
CCN(CC(=O)Nc1ccccc1C(F)(F)F)C(=O)C1CC(=O)N(Cc2ccccc2)C1 (stereo unspecified),0,35*,-2,13,-1,i,.
O=C(Nc1nc(-c2ccc(Cl)cc2)cs1)C1=COCCO1,1,21,1,0,0,i,.
CCN(C(=O)CSc1nc(C2CC2)n(-c2ccccc2)n1)C1CCS(=O)(=O)C1 (stereo unspecified),-1,5,-4,-4,0,i,.
CCOC(=O)Cc1csc(NC(=O)Cc2ccc(Br)cc2)n1,-3,5,-1,0,-1,i,.
SMILES,Tn6 DDE FP,SKN-1 inh,MT1-MMP act inh,Tn7 DDE FP,proKLK7 act,Neddyl block,Neddyl conf
O=C(/C=C/c1ccco1)Oc1ccc(C(=S)N2CCOCC2)cc1,1,1,2,-4,0,i,.
Fc1ccc(-c2nnc(-c3ccc(Cl)cc3)o2)cc1,1,26,26,0,0,i,.
O=C(Nc1ccc(/C=C/c2nc3ccccc3o2)cc1)c1c(F)cccc1F,-3,13,0,5,-161,.,.
CCCSc1ccc2nc(-c3ccccc3)cn2c1,0,50*,1,-7,-1,i,.
OCCCNC(=S)Nc1ccc2nccnc2c1,-3,-16,-4,-2,0,+,i
CCN(CC)c1ccc(/C=N/NC(=O)Cc2ccc(OC)c(OC)c2)cc1,7,0,-1,11,-4,+,+
Cc1ccc2nc(Cl)cc(=O)n2c1,9,9,3,1,9,+,i
CCCCn1nc(C(=O)Nc2ccc(-n3cnnn3)cc2)c2ccccc2c1=O,2,4,0,4,0,+,i
CCOc1ccc(-c2cc(C(=O)N3CCC(C)CC3)c3ccccc3n2)cc1,-3,-26,-4,-3,-20,.,.
CN1Cc2ccccc2N(CC(=O)NCc2ccccc2)C1=O,-3,-6,-1,4,0,i,.
CCOC(=O)c1nnn(-c2nonc2N)c1CNc1ccccc1,4,-4,-3,4,0,i,.
COc1ccc(NC(=O)CSc2nnc(-c3ccc(C)cc3)n2N)cc1,-10,-6,3,1,1,i,.
O=[N+]([O-])c1cc(S(=O)(=O)N2CCCC2)ccc1N/N=C/c1cccs1,0,36*,9,-3,0,i,.
O=S(=O)(c1cccc2c(S(=O)(=O)N3CCCC3)cccc12)N1CCCC1,2,36*,-2,0,0,i,.

# Assay outcomes deposited in PubChem BioAssay by several laboratories.
